Laboratory results reported in the array DNA melting data of Ke et al. (doi:10.1101/2024.01.08.574731).

Tests used:
[1] = melting temperature; fluorescence melt of hairpins on a sequencing array, two-state fit, raised by 9.35 °C to match UV melts; settings: sodium 0.088 M
Outline: (§1)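 Folding enthalpy and melting temperature were estimated with bootstrapped two-state fits and combined across four replicates by inverse-variance weighting, with fitted temperatures raised by 9.35 °C to match UV melts. The data were Cy3 fluorescence of library hairpins, with annealed Cy3 and quencher oligos, on a sequenced MiSeq flow cell in 50 mM Na-HEPES pH 8.0, 25 mM NaCl, imaged in 2.5 °C steps up to 60 °C and normalised to pre-quench Cy3 and control constructs.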

[2] = folding enthalpy; higher = less favourable; fluorescence melt of hairpins on a sequencing array, two-state fit; settings: sodium 0.088 M
Outline: as §1

Sequence	Tm [1] [°C]	folding enthalpy [2] [kcal/mol]
GATCACGACTGTGATC ((((((....))))))	64	-37.1
GACCGTGGAAACGCGGTC (((((.(....).)))))	58.6	-40
GGTCCGCCGAAAGGCACC (((..(((....))))))	28.3	-8.71
GATCCTCATTAGGATC ((((((....))))))	51.1	-33.8
GAGCAAGGAAACTTGTTC ((.((((....)))).))	36.2	-26.1
GATCCAACATGGATC ((((((...))))))	50.4	-33.7
GACTAGCCGAAAGGCGTC (((..(((....))))))	40.5	-9.39
GTGCAGGGAAACTTGCGC (.(((.(....).))).)	42	-31.2
GCAGAGCGAAAGCTTCGC ((..(((....)))..))	44.8	-17.2
GATCCATAAATGGATC ((((((....))))))	50.3	-47.5
GGGTGAGGAAACTCGCCC (((.(((....))).)))	57.4	-34
GCGTCCGAACGC ((((....))))	53.2	-21.8
GAGTTACCGAAAGGTCTC (((..(((....))))))	29.4	-16.9
GCTGGGCGAAAGCGGAGC (((..((....))..)))	44.1	-17.2
GGACCGGCGAAAGCCTCC (((..(((....))))))	27.5	-10.2
GATCACTAACGTGATC ((((((....))))))	54.9	-33.1
GGGCAGGGAAACCTGCTC (.(((((....))))).)	59.6	-20
GTGTGTGGAAACACATAC ((.((((....)))).))	50	-20.3
CGACTCCGGAAACGGTCG (((..(((....))))))	38.4	-24.1
GCAAGTGGAAACGCTTGC (((((.(....).)))))	54.9	-39.1
GAGTTCGCGAAAGCGCTC (((..(((....))))))	25.9	-6.78
GATCCATTGCTGGATC ((((((....))))))	50.8	-36.6
GCCGCGCGAAAGCCCCGC ((.(.((....)).).))	33.3	-7.57

Sequence	Tm [1] [°C]	folding enthalpy [2] [kcal/mol]
GTGAGTCCGAAAGGACAC (((..(((....))))))	49.6	-13.1
GGCTGCGAAAGCAAGGCC ((((((....)))..)))	55.8	-18.5
GTCGAACGAAAGTTGGAC (((.(((....))).)))	50.6	-46.4
GCTTACGAAAGTAACAGC ((((((....)))..)))	37	-16.2
GGACCACCGAAAGGTTCC (((..(((....))))))	29.6	-11.2
GGAAGCGAAAGCTAATCC ((((((....)))..)))	26.7	-12
GATCTTTGGGAAGATC ((((((....))))))	45.6	-34.1
AATGTGAAAACATT (((((....)))))	37.8	-15
GTTCTCGAAAGAGAAAAC ((((((....)))..)))	32.6	-14
GCCCGGCGAAAGCTGTGC ((.(.((....)).).))	40.9	-19.7
GTTCCCCGAAAGGGCAAC (((.(((....))).)))	35.2	-14.5
GCTGGTGGAAACACCAAC (.(((((....))))).)	41.3	-14.4
GAGTCCGAAAGGAGCTC ((((((....))).)))	47.2	-22
GTGCGACCGAAAGGTCAC (((..(((....))))))	60	-13.1
GCTCCGCGAAAGCGTGGC ((..(((....)))..))	50.1	-15.7
GCGAAGGGTCGC ((((....))))	48.2	-12.1
GATCCCATATGGGATC ((((((....))))))	61.8	-35.3
CGCGGAAGTATCCGCG ((((((....))))))	69	-37.9
GGTGCACGAAAGTGAACC (((.(((....))).)))	61.4	-35.3
GATCAAAGCGTTGATC ((((((....))))))	43.7	-31.6
GGGTCTGAAAAGACCC ((((((....))))))	68.4	-26
GCAACTGCGAAAGCATGC (((..(((....))))))	40.2	-13.5
GATAGGCCGAAAGGCATC (((..(((....))))))	30.3	-9.82
